Bioassay records deposited in PubChem BioAssay by several laboratories.
This excerpt belongs to a sample that is enriched for hits.
Jurkat NFkB inh – inhibitors of induced NF-kB luciferase reporter, primary screen, TCR NF-kB activation inhibitor project, cell-based, luminescence, uHTS | actives 0.53% (n = 330,000) | AID 435003, 2010 | inhibition, % at 4 µM | Jurkat, PMA/ionomycin-induced NF-kB luciferase reporter; in the data active means inhibition above about 50%
CHOP inhibitor – inhibitors of CHOP promoter induction, primary screen, cell-based, unfolded protein response, luciferase reporter. inhibition, % at 10 µM. CHO-K1 CHOP-promoter luciferase, tunicamycin-induced, 15-18 h. actives 3.8% (n = 220,000);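 active means compounds that reduced the stress-induced luciferase reporter signal by more than about 70% of percent inhibition, limit read from the data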;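 further: 0% = tunicamycin plus vehicle and 100% = wells without tunicamycin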
CHOP UPR activ – activators of apoptotic CHOP UPR arm, primary screen, cell-based, CHO-CHOP luciferase reporter, luminescence, uHTS; UPR activation; percent of tunicamycin response over DMSO baseline; activation, % at 10 µM; actives 0.34% (n = 330,000);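 active means at 10 µM dose, activation of 40% or more, normalized to positive control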;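 further: 100% = tunicamycin at 10 µg/mL and 0% = DMSO alone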
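Assay system: CHO cells with stable CHOP pathway luciferase reporter; Buffer or medium: F12 plus 10% serum; Times: 16-18 h cell attachment, then 6 h compound exposure, 37 °C; Signal: luciferase luminescence; Read-out basis: percent activation relative to tunicamycin control; Control set: tunicamycin high control, DMSO low control.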
XBP1 UPR activ – activators of adaptive XBP1 UPR arm, primary screen, cell-based, CHO-XBP1 luciferase reporter, luminescence, uHTS; activation, % at 20 µM; AID 463104, 2010; actives 0.33% (n = 330,000); IRE1-XBP1 UPR activation; percent of tunicamycin response, DMSO as zero;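 active means versus positive control, 20 µM dose yields 30% or more activation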;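 further: 100% = tunicamycin at 10 µg/mL and 0% = DMSO only wells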
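assay system = CHO-XBP1 luciferase reporter cells | amount = 1000 cells/well | buffer or medium = F12 plus 10% FBS | compound dosing = single point, 20 µM final compound, 1% DMSO | incubation = 16-18 h cell attachment at 37 °C, then 6 h compound exposure | detection = Steady-Glo luminescence read | controls = tunicamycin 10 µg/mL and vehicle-only wells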
697 NFkB inh – inhibitors of PMA/ionomycin-induced NF-kB reporter, 697 cells, primary screen, B-cell NF-kB inhibitor project, cell-based, luminescence, uHTS. 697 B-cell NF-kB luciferase reporter, 16 h. inhibition, % at 4 µM. actives 0.33% (n = 330,000); in the data active means inhibition above about 35%
* marks the source's active call; other numbers are inactive results; . = not tested or not shown.

SMILES	Jurkat NFkB inh	CHOP inhibitor	CHOP UPR activ	XBP1 UPR activ	697 NFkB inh
CC(C)c1ccc(OCc2nc(-c3ccccn3)no2)c(Br)c1	-131	71*	1	-2	-234
CCc1c(C)nc(Nc2nc(C)c3ccc(OC)cc3n2)[nH]c1=O	-47	0	3	19	2
Cc1cc(OCC(=O)NC2CC2)c2c(C)cc(=O)oc2c1	4	.	-1	1	18
S=C(Nc1ccccc1)Nc1ccc(Cl)cc1Cl	-3	26	6	-1	-7
C=CCOc1ccc2ccccc2c1CNn1cn[nH]c1=S	-11	.	0	2	-8
Cc1ccc2oc(=O)cc(/C=C/c3ccccc3)c2c1	-12	76*	1	0	-25
OC(CNCCC(c1ccccc1)c1ccccc1)COc1ccccc1 (centres undefined)	7	74*	-2	2	8
Cc1ccccc1CSc1nc(-c2ccccc2)cc(=O)[nH]1	7	87*	1	-2	24
Cc1cccc(Cn2cccc2/C=C2/C(=N)N3C=CSC3=NC2=O)c1	2	60	2	1	-19
CCOC(=O)c1sc(/S(C)=N\S(=O)(=O)c2cccc(Cl)c2)c2c1CCC=C2 (centres undefined)	18	24	0	-2	-1
Cc1cc(Cl)ccc1Oc1ccc(C(N)=O)cc1[N+](=O)[O-]	-3	81*	1	0	12
CCN(CC)C(=O)c1ccc(CS(=O)(=O)Cc2ccccc2)cc1	2	.	0	-5	-9
Cc1ccc(C)c(OCC(=O)N/N=C/c2c(C)nn(-c3ccccc3)c2Cl)c1	-16	83*	1	-1	4
Cc1ccc(S(=O)(=O)N(C(=O)c2ccncc2)c2ccc(OC(=O)c3ccncc3)c3ccccc23)cc1	20	-27	14	-2	13
CSc1ccc(S(=O)(=O)NC2CCCCCC2)cc1	12	78*	-1	-5	-2
COC(=O)c1ccc(NC(=S)N2CCN(Cc3ccc(Cl)cc3)CC2)cc1	-2	89*	-3	-2	10
O=C(Nc1ccc(N=Nc2ccccc2)cc1)c1ccc(Cl)cc1Cl	-2	77*	0	-1	6
COC(=O)c1ccc(Oc2nc3c(c(=O)n(C)c(=O)n3C)n2CCC(C)C)cc1	8	75*	1	-4	-15
Cc1cccc(N2C(=O)c3ccccc3C2=O)n1	-2	.	0	-6	1
Cc1ccc2nc(NC(=O)C3CCCN(S(=O)(=O)c4cccc5nonc45)C3)sc2c1 (centres undefined)	5	36	4	0	-13
CC(=NCC1CCNCC1)C1=C(O)CC(C)(C)CC1=O	-8	78*	-3	-3	-7
S=C(NCCC(c1ccccc1)c1ccccc1)Nc1cccc(Cl)c1	-37	94*	0	-3	0
COC(=O)N/N=C/c1cn(Cc2ccc(Cl)cc2Cl)c2ccccc12	8	80*	0	-1	3
Cc1ccccc1Cn1cc(NC(=O)c2noc3c2CC(C(C)(C)C)CC3)cn1 (centres undefined)	-19	86*	1	2	-24
O=C(NC12CC3CC(CC(C3)C1)C2)c1ccccc1O	0	77*	2	3	-20
SMILES	Jurkat NFkB inh	CHOP inhibitor	CHOP UPR activ	XBP1 UPR activ	697 NFkB inh
Cc1ccc(N(Cc2cc(=O)[nH]c3ccccc23)C(=O)c2ccco2)cc1	4	72*	-1	1	25
Cn1c(O)c(N=Nc2ccccc2)c2ccccc21	-15	.	1	-3	-24
COc1ccc(-c2cc(C(=O)N3CC4(C)CC3CC(C)(C)C4)no2)cc1OC (centres undefined)	-12	73*	0	-1	-26
Fc1ccc(Nc2nnc(C(F)(F)F)s2)cc1	30	15	0	2	15
CCCCCC/C=C/c1ccc([C@H]2[C@H]3C=CC[C@@H](C)[C@@H]3C(=O)N2Cc2ccccc2)c(F)c1	9	16	-2	-1	14
CSc1ccc(NC(=O)Nc2ccc(C(=O)NCC(=O)O)cc2)cc1	1	-7	4	-2	-16
